According to ChEMBL document CHEMBL4699393, “Meridianin D analogues possess antibiofilm activity against Mycobacterium smegmatis” (RSC Med Chem, 2020):
≈ marks a conversion by molar mass, not a printed value.

Assays:
[1] = tested on: Mycolicibacterium smegmatis; experiment: Antibiofilm activity against Mycobacterium smegmatis mc2 155 ATCC 700084 assessed as inhibition of biofilm formation measured after 24 hrs by crystal violet reporter assay; assay type: functional, organism-based; conditions: MC2 155 ATCC 700084, 24 h
[2] = tested on: Mycolicibacterium smegmatis; experiment: Antibiofilm activity against Mycobacterium smegmatis mc2 155 ATCC 700084 assessed as dispersion of preformed biofilms measured after 24 hrs by crystal violet reporter assay; assay type: functional, organism-based; conditions: MC2 155 ATCC 700084, 24 h
Method in brief: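 Cultures (48 h) diluted to 0.01 in M9 minimal salts with glucose, MgSO4 and CaCl2 in PVC plates. Biofilm grown stationary at 37 °C for 48 h, washed, then fresh medium with compound added for 24 h at 37 °C. Stained with 0.1% crystal violet 30 min, solubilised in 95% ethanol, OD540 read. Media blanks subtracted. Dispersion calculated against untreated biofilm wells. At least three repeats.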

[3] = tested on: Mycolicibacterium smegmatis; experiment: Potentiation of Cefotaxime-induced antibacterial activity against Mycobacterium smegmatis mc2 155 ATCC 700084 assessed as fold reduction in Cefotaxime MIC at 60 uM incubated for 48 hrs by alamarblue dye based broth microdilution method; assay type: functional
Method in brief: (§1)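 Inoculum from 48 h cultures set to 5 x 10^5 CFU/mL in 7H9 + ADC and pre-dosed with compound from DMSO stock at fixed concentration. β-lactam two-fold serially diluted from top concentration, with an antibiotic-only control series. Stationary 37 °C for 48 h, then alamarBlue for 8 h. MIC is the lowest blue (non-viable) well. Fold reduction is relative to the antibiotic-only MIC. Duplicates, at least two repeats.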

[4] = tested on: Mycolicibacterium smegmatis; experiment: Potentiation of oxacillin-induced antibacterial activity against Mycobacterium smegmatis mc2 155 ATCC 700084 assessed as fold reduction in oxacillin MIC at 60 uM incubated for 48 hrs by alamarblue dye based broth microdilution method; assay type: functional; method in brief: as §1
[5] = tested on: Mycolicibacterium smegmatis; experiment: Potentiation of Cefoxitin-induced antibacterial activity against Mycobacterium smegmatis mc2 155 ATCC 700084 assessed as fold reduction in Cefoxitin MIC at 60 uM incubated for 48 hrs by alamarblue dye based broth microdilution method; assay type: functional; method in brief: as §1
[6] = tested on: Mycolicibacterium smegmatis; experiment: Potentiation of Ceftazidime-induced antibacterial activity against Mycobacterium smegmatis mc2 155 ATCC 700084 assessed as fold reduction in Ceftazidime MIC at 60 uM incubated for 48 hrs by alamarblue dye based broth microdilution method; assay type: functional; method in brief: as §1
[7] = tested on: Mycolicibacterium smegmatis; experiment: Potentiation of Ampicillin-induced antibacterial activity against Mycobacterium smegmatis mc2 155 ATCC 700084 assessed as fold reduction in Ampicillin MIC at 60 uM incubated for 48 hrs by alamarblue dye based broth microdilution method; assay type: functional; method in brief: as §1
[8] = tested on: Mycolicibacterium smegmatis; experiment: Potentiation of Cefotaxime-induced antibacterial activity against Mycobacterium smegmatis mc2 155 ATCC 700084 assessed as Cefotaxime MIC at 60 uM incubated for 48 hrs by alamarblue dye based broth microdilution method (reference value: 128 ug/ml); assay type: functional; method in brief: as §1
[9] = tested on: Mycolicibacterium smegmatis; experiment: Potentiation of Oxacillin-induced antibacterial activity against Mycobacterium smegmatis mc2 155 ATCC 700084 assessed as Oxacillin MIC at 60 uM incubated for 48 hrs by alamarblue dye based broth microdilution method (Rvb =512 ug/ml); assay type: functional; method in brief: as §1
[10] = tested on: Mycolicibacterium smegmatis; experiment: Potentiation of Cefoxitin-induced antibacterial activity against Mycobacterium smegmatis mc2 155 ATCC 700084 assessed as Cefoxitin MIC at 60 uM incubated for 48 hrs by alamarblue dye based broth microdilution method (reference value: 16 ug/ml); assay type: functional; method in brief: as §1
[11] = tested on: Mycolicibacterium smegmatis; experiment: Potentiation of Ceftazidime-induced antibacterial activity against Mycobacterium smegmatis mc2 155 ATCC 700084 assessed as Ceftazidime MIC at 60 uM incubated for 48 hrs by alamarblue dye based broth microdilution method (reference value: 512 ug/ml); assay type: functional; method in brief: as §1
[12] = tested on: Mycolicibacterium smegmatis; experiment: Potentiation of Ampicillin-induced antibacterial activity against Mycobacterium smegmatis mc2 155 ATCC 700084 assessed as Ampicillin MIC at 60 uM incubated for 48 hrs by alamarblue dye based broth microdilution method (reference value: 128 ug/ml); assay type: functional; method in brief: as §1
[13] = tested on: Mycolicibacterium smegmatis; experiment: Antibacterial activity against Mycobacterium smegmatis mc2 155 ATCC 700084 assessed as inhibition of bacterial growth incubated for 48 hrs by alamarblue dye based broth microdilution method; assay type: functional
Method in brief: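 Inoculum from 48 h cultures set to 5 x 10^5 CFU/mL in 7H9 + ADC. Compound in DMSO two-fold serially diluted from 200 µM top concentration. Stationary 37 °C for 48 h, then alamarBlue for 8 h at 37 °C. MIC is the lowest concentration with no viable bacteria (blue, not pink). Duplicate wells, at least two independent repeats.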

[14] = Hemolytic activity in sheep RBC assessed as hemolysis at 500 uM measured after 1 hr by UV spectrometer analysis; assay type: ADME, cell-based, Ovis aries, Erythrocyte; conditions: sheep red blood cells (erythrocytes), read-out: Activity
Method in brief: (§2)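 Mechanically defibrinated sheep blood was centrifuged, and the cells were washed and resuspended in PBS three times, then diluted 10-fold. Compound was added from DMSO stock. Controls were 1% Triton X (100% lysis) and PBS (zero lysis). Samples were incubated 1 h at 37 °C with shaking at 200 rpm, then centrifuged. Supernatant was diluted 40-fold in distilled water and read at A540. Run in duplicate, repeated at least twice.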

[15] = Hemolytic activity in sheep RBC assessed as hemolysis at 200 uM measured after 1 hr by UV spectrometer analysis; assay type: ADME, cell-based, Ovis aries, Erythrocyte; conditions: sheep red blood cells (erythrocytes), read-out: Activity; method in brief: as §2

Nc1nccc(-c2c[nH]c3cccc(Br)c23)n1
IC50 [1]: > 50 µM | EC50 [2]: > 50 µM

Nc1nccc(-c2c[nH]c3c(Br)cccc23)n1
IC50 [1]: 26 µM | EC50 [2]: > 50 µM

Nc1nccc(-c2c[nH]c3ccc(Cl)cc23)n1
IC50 [1]: 18.3 µM | EC50 [2]: > 50 µM

Nc1nccc(-c2c[nH]c3ccc(F)cc23)n1
IC50 [1]: 16 µM | EC50 [2]: > 50 µM

Nc1nccc(-c2c[nH]c3cc(Cl)ccc23)n1
IC50 [1]: 26.6 µM | EC50 [2]: > 50 µM

CCCn1cc(-c2ccnc(N)n2)c2cc(Br)ccc21
IC50 [1]: 15.1 µM | EC50 [2]: > 50 µM

CCCn1cc(-c2ccnc(N)n2)c2ccc(I)cc21
IC50 [1]: > 50 µM | EC50 [2]: > 50 µM

CCCCn1cc(-c2ccnc(N)n2)c2cc(Br)ccc21
IC50 [1]: 22.7 µM | EC50 [2]: > 50 µM

Nc1nccc(-c2c[nH]c3cc(F)ccc23)n1
IC50 [1]: 21.6 µM | EC50 [2]: > 50 µM

CC(C)Cn1cc(-c2ccnc(N)n2)c2ccc(Br)cc21
IC50 [1]: 50.4 µM | EC50 [2]: > 50 µM

CNc1nccc(-c2c[nH]c3ccc(Br)cc23)n1
IC50 [1]: 25.5 µM | EC50 [2]: 45 µM | fold change (FC) [3]: 2 | fold change (FC) [4]: 2 | fold change (FC) [5]: 0 | fold change (FC) [6]: 0 | fold change (FC) [7]: 2 | MIC [8]: 64 µg/mL | MIC [9]: 256 µg/mL | MIC [10]: 16 µg/mL | MIC [11]: 512 µg/mL | MIC [12]: 64 µg/mL | MIC [13]: ≥ 200 µM

CCn1cc(-c2ccnc(N)n2)c2cc(Br)ccc21
IC50 [1]: 37.1 µM | EC50 [2]: > 50 µM

Nc1nccc(-c2c[nH]c3ccc(I)cc23)n1
IC50 [1]: 13.1 µM | EC50 [2]: 28.1 µM | fold change (FC) [3]: 2 | fold change (FC) [4]: 0 | fold change (FC) [5]: 0 | fold change (FC) [6]: 0 | fold change (FC) [7]: 0 | MIC [8]: 64 µg/mL | MIC [9]: 512 µg/mL | MIC [10]: 16 µg/mL | MIC [11]: 512 µg/mL | MIC [12]: 128 µg/mL | MIC [13]: ≥ 200 µM

Cn1cc(-c2ccnc(N)n2)c2cc(Br)ccc21
IC50 [1]: 27.8 µM | EC50 [2]: > 50 µM | fold change (FC) [3]: 8 | fold change (FC) [4]: 2 | fold change (FC) [5]: 2 | fold change (FC) [6]: 8 | fold change (FC) [7]: 4 | MIC [8]: 16 µg/mL | MIC [9]: 256 µg/mL | MIC [10]: 8 µg/mL | MIC [11]: 64 µg/mL | MIC [12]: 32 µg/mL | MIC [13]: ≥ 200 µM

CCn1cc(-c2ccnc(N)n2)c2ccc(Br)cc21
IC50 [1]: 39.1 µM | EC50 [2]: > 50 µM

CCNc1nccc(-c2c[nH]c3ccc(Br)cc23)n1
IC50 [1]: 14.2 µM | EC50 [2]: 39.3 µM | fold change (FC) [3]: 0 | fold change (FC) [4]: 0 | fold change (FC) [5]: 0 | fold change (FC) [6]: 0 | fold change (FC) [7]: 2 | MIC [8]: 128 µg/mL | MIC [9]: 512 µg/mL | MIC [10]: 16 µg/mL | MIC [11]: 512 µg/mL | MIC [12]: 64 µg/mL | MIC [13]: ≥ 200 µM

CCCn1cc(-c2ccnc(N)n2)c2ccc(Br)cc21
IC50 [1]: 34.5 µM | EC50 [2]: > 50 µM

Cc1ccc2[nH]cc(-c3ccnc(N)n3)c2c1
IC50 [1]: 15.7 µM | EC50 [2]: > 50 µM

Cn1cc(-c2ccnc(N)n2)c2ccc(Br)cc21
IC50 [1]: 26.7 µM | EC50 [2]: > 50 µM

CC(C)Cn1cc(-c2ccnc(N)n2)c2cc(Br)ccc21
IC50 [1]: 14.9 µM | EC50 [2]: > 50 µM

Nc1nc(-c2c[nH]c3ccc(Br)cc23)c[nH]1
IC50 [1]: 9.5 µM | EC50 [2]: > 50 µM | MIC [13]: 100 µM (≈ 27.7 µg/mL)

CN(C)c1nccc(-c2c[nH]c3ccc(Br)cc23)n1
IC50 [1]: 14.3 µM | EC50 [2]: 35.7 µM | fold change (FC) [3]: 0 | fold change (FC) [4]: 0 | fold change (FC) [5]: 0 | fold change (FC) [6]: 0 | fold change (FC) [7]: 2 | MIC [8]: 128 µg/mL | MIC [9]: 512 µg/mL | MIC [10]: 16 µg/mL | MIC [11]: 512 µg/mL | MIC [12]: 64 µg/mL | MIC [13]: ≥ 200 µM

Nc1nccc(-c2c[nH]c3cc(I)ccc23)n1
IC50 [1]: 13.2 µM | EC50 [2]: 29.4 µM | fold change (FC) [3]: 0 | fold change (FC) [4]: 0 | fold change (FC) [5]: 0 | fold change (FC) [6]: 0 | fold change (FC) [7]: 0 | MIC [8]: 128 µg/mL | MIC [9]: 512 µg/mL | MIC [10]: 16 µg/mL | MIC [11]: 512 µg/mL | MIC [12]: 128 µg/mL | MIC [13]: ≥ 200 µM

CCCCn1cc(-c2ccnc(N)n2)c2ccc(Br)cc21
IC50 [1]: > 50 µM | EC50 [2]: > 50 µM | hemolysis at 1 h, 500 µM [14]: 73% | hemolysis at 1 h, 200 µM [15]: 56%

CCCCCn1cc(-c2ccnc(N)n2)c2cc(Br)ccc21
IC50 [1]: > 50 µM | EC50 [2]: > 50 µM

Nc1nccc(-c2cn(Cc3ccccc3)c3cc(Br)ccc23)n1
IC50 [1]: 27.3 µM | EC50 [2]: > 50 µM

Nc1ncc(-c2c[nH]c3ccc(Cl)cc23)[nH]1
IC50 [1]: 16 µM | EC50 [2]: > 50 µM

Nc1ncc(-c2c[nH]c3cc(Cl)ccc23)[nH]1
IC50 [1]: 10.3 µM | EC50 [2]: 33.7 µM

Nc1ncc(-c2c[nH]c3ccc(F)cc23)[nH]1
IC50 [1]: 40.2 µM | EC50 [2]: > 50 µM

Nc1nccc(-c2c[nH]c3ccccc23)n1
IC50 [1]: 29.5 µM | EC50 [2]: > 50 µM

Nc1nccc(-c2c[nH]c3ccc(Br)cc23)n1 [MERIDIANIN C]
IC50 [1]: 22.7 µM | EC50 [2]: > 50 µM

Nc1nccc(-c2c[nH]c3cc(Br)ccc23)n1 [MERIDIANIN D]
IC50 [1]: 21.5 µM | EC50 [2]: 51 µM | fold change (FC) [3]: 0 | fold change (FC) [4]: 0 | fold change (FC) [5]: 0 | fold change (FC) [6]: 0 | fold change (FC) [7]: 0 | hemolysis at 1 h, 500 µM [14]: 13% | hemolysis at 1 h, 200 µM [15]: 8% | MIC [13]: 200 µM (≈ 57.8 µg/mL)
